# Screening data: PubChem, several laboratories
# RanGTP-Impb inh: disruptors of Ran-importin-beta complex formation – biochemical, FRET, CFP-Ran, YFP-importin-beta, homogeneous, primary screen; cell-free CFP-Ran/YFP-importin-beta FRET ratio; AID 2216; 300,000 tested, 1.1% active; inhibition, % (no concentration beside the values);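 active means more than half of the replicate wells show a fall in the fluorescence ratio signal beyond about 16%, limit read from the data, passing the limit was not always enough; inconclusive means exactly half of the replicate wells pass the set limit; inactive means fewer than half of replicates pass the limit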;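 further: 0% = DMSO wells and 100% = Ran loaded with GDP instead of GTP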
# Platelet DG rel: modulates dense granule release in human platelets; human platelet-rich plasma, SFLLRN dense granule ATP release, luminescence; 300,000 tested, 0.22% active; inhibition, %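 (compounds screened at 7.5 µM in platelet-rich plasma)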; AID 1663;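 active means mean replicate score, as percent of positive control, at or above 50; inconclusive means mean below 50 but at least one replicate at or above 50; inactive means mean and every replicate below 50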
# Runt-CBFb FRET: inhibitors of human RUNX1 Runt domain binding to CBFb; Q01196+Q13951; Cerulean-Runt/Venus-CBFb FRET ratio 530/480, 1 h; inhibition, % at 20 µM; 220,000 tested, 0.46% active; AID 1496;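 active means inhibition over about 50% at 20 µM in the single-dose screen, limit read from the data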;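 further: 0% = DMSO wells and 100% = excess unlabeled CBFb competitor control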
# Target sequence (Q01196 whole entry, looked up, the tested form may be a part): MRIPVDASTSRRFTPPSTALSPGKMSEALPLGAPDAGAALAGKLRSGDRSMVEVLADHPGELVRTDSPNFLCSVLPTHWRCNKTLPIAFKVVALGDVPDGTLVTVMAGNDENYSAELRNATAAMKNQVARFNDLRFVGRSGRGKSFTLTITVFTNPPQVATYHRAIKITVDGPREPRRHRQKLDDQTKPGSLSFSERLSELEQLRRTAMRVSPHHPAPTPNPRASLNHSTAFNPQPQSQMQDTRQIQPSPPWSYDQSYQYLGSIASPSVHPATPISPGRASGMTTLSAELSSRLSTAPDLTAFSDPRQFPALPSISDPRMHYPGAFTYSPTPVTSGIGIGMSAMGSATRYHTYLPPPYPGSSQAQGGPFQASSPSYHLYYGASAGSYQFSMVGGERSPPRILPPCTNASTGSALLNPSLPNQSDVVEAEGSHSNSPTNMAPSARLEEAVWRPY
# Target sequence (Q13951 whole entry, looked up, the tested form may be a part): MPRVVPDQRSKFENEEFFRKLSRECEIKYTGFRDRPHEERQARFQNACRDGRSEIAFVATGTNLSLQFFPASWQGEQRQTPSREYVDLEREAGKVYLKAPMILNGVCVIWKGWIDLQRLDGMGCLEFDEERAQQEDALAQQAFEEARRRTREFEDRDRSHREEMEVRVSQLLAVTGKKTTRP
#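 Measured by: fluorescence energy transfer, 422 nm excitation, 530/480 nm emission; test system: Cerulean-tagged RUNX1 Runt domain (FRET donor) fusion protein; buffer or medium: Tris pH 7.5 buffer with BSA; compound: one dose, 20 µM compound, 1% DMSO; times: two 1 h room-temperature incubations shielded from light; benchmarks: unlabeled CBFb 5 µM, positive control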
# Runt-SMMHC FRET: inhibitors of human RUNX1 Runt domain binding to CBFb-SMMHC; Q01196+Q13951; AID 1434; Cerulean-Runt/Venus-CBFb-SMMHC FRET ratio 530/480, 1 h; inhibition, % at 20 µM; 220,000 tested, 0.74% active;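 active means mean inhibition across duplicate retests at 20 µM reaching about 50%, limit read from the data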;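 further: 0% = DMSO wells and 100% = wells with excess untagged CBFb-SMMHC; inhibitors lower the FRET ratio by blocking Runt binding to CBFb-SMMHC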
# Rce1 inh: blocks yeast Ras-converting enzyme. Q03530. yeast membranes, quenched prenylated peptide cleavage fluorescence. calls only. 290,000 tested, 0.27% active;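 active means fall in fluorescence gain of 50% or more versus controls, with final raw signal at or below 3038400; inconclusive means same 50% fall but final raw signal above 3038400; inactive means fall in fluorescence gain under 50%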;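 further: plate controls were neutral control wells for no effect and wells lacking membranes for full effect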
# RUNX1 CBFb TR: inhibitors of human RUNX1 Runt domain binding to CBFb; shares compounds with Runt-CBFb FRET; TR-FRET RUNX1 Runt domain-CBFb binding; inhibition, % at 20 µM; 480 tested, 20% active; AID 1502; in the data active means inhibition above about 40%
# An asterisk follows results filed as active; i = inactive; ? = inconclusive; nt = no result shown; + = active, no number. Shown are actives, neighbours in structure and some others; about 1.8% of the full set was active somewhere.
SMILES,RanGTP-Impb inh,Platelet DG rel,Runt-CBFb FRET,Runt-SMMHC FRET,Rce1 inh,RUNX1 CBFb TR
CC1CCCC(NC(=O)C2CCN(S(=O)(=O)c3cccc4nonc34)CC2)C1C (stereo not given),-4.2,12.4,nt,nt,i,nt
CCNC(=S)N(Cc1cc2cc(C)ccc2[nH]c1=O)C1CCCC1,-4.8,12.8,57.7*,43.4,i,12.9
Cc1ccc(C)c(/C=N/Nc2nc3ccccc3c(=O)n2O)c1,0.4,-14.5,50.7*,19.0,i,-0.7
CCCCC(=O)NNC(=S)NC(=O)c1ccc([N+](=O)[O-])cc1,2.8,-9.4,53.6*,22.3,i,-20.3
Cc1cccc(N2CCc3c2nc2ccc(Br)cc2c3N)c1,5.9,-2.5,57.1*,77.6,+,-14.1
CC(=O)Nc1ccc(N/C=C/C(=O)c2ccco2)cc1,-13.9,20.2,-5.7,-31.1,i,nt
CN1CCc2c(sc3c2C(=O)NC(c2cccs2)N3)C1 (stereo not given),117.8*,5.9,61.5*,77.6*,i,-5.6
Cc1cc(C)n(-c2nc3ccccc3nc2Nc2ccc(CC(=O)O)cc2)n1,?,-11.8,0.6,3.6,i,nt
CCOC(=O)N1CCN(C(=O)CN(C2CCCCC2)S(=O)(=O)c2c(C)cc(C)cc2C)CC1,-0.8,-0.8,-1.7,-2.5,i,nt
Cc1ccc2nc(SCC(=O)NC3CCCCC3)nc(=O)n2c1,-1.3,-4.8,nt,nt,i,nt
Cc1ccc(-c2noc(CN3C(C)CCCC3C)n2)cc1 (stereo not given),8.8,-7.8,84.0*,-7.5,i,-41.2
COc1cccc(/C=N/NC(=O)c2c(C)nc3ccc(Cl)cn23)c1O,2.4,3.6,nt,nt,i,nt
CCN1CCc2nc(NC(=O)c3ccc4c(c3)OCCO4)sc2C1,80.4*,2.1,50.9*,111.6*,i,-13.4
CN1CCN(C(=O)c2cn(-c3ccccc3)nc2-c2cccs2)CC1,3.3,-7.6,-1.2,-1.4,i,nt
CCOc1ccccc1NC(=O)CCCNC(=O)c1ccc(Cl)cc1,1.0,6.6,nt,nt,i,nt
CN(C)c1nc(-c2cccs2)cc(C(F)(F)F)c1C#N,72.9*,-3.8,53.1*,92.2*,i,23.5
Cc1ccc2nc3c(cc2c1)c(NC(=O)c1ccccn1)nn3CC(C)C,116.4*,-1.5,52.9*,90.0*,i,33.4
Cc1cc(C)c2c(N)c(C(=O)Nc3nccs3)sc2n1,-0.2,2.7,55.7*,38.7,i,16.4
COc1ccccc1NC(=O)C(NC(=O)OC(C)(C)C)C(C)OCc1ccccc1 (stereo not given),-3.3,9.4,-1.2,-1.1,i,nt
c1ccc(-c2ccc(-c3ccncn3)cc2)cc1,0.1,1.6,nt,nt,i,nt
CCCCCCSc1cc(-c2nc3ccc(C)cn3c2NCc2ccccc2)ccc1OC,-1.3,2.8,nt,nt,i,nt
Cc1ccc(N2C(=O)C(Cl)=C(N3CCOCC3)C2=O)cc1Cl,0.5,3.4,64.8*,53.6*,i,19.8
Cc1cc(O)c(-c2cc(O)c(C)cc2O)cc1O,3.5,-8.3,58.0*,80.0*,i,43.4*
CC(=O)N(c1ccc2oc(=O)sc2c1)S(=O)(=O)c1cccs1,7.4,-3.1,71.5*,63.4*,i,22.0
Cc1ccc(C=Nc2cccnc2N)cc1,13.7,7.4,33.3,51.9,i,nt
SMILES,RanGTP-Impb inh,Platelet DG rel,Runt-CBFb FRET,Runt-SMMHC FRET,Rce1 inh,RUNX1 CBFb TR
O=c1cc(O)c2sc(Nc3cccc(C(F)(F)F)c3)nc2[nH]1,-1.7,-7.0,59.6*,44.7,i,29.4
CCOC(=O)c1c(C)n(C)c2ccc(OC(=O)c3ccc(N4C(=O)CCC4=O)cc3)cc12,?,10.5,-3.2,3.4,i,nt
CCN1CCc2nc(NC(=O)C(c3ccccc3)c3ccccc3)sc2C1,?,-1.7,51.3*,106.0*,i,-7.7
O=c1cc(O)c2sc(Nc3ccc(F)cc3)nc2[nH]1,4.3,-11.4,55.9*,33.6,i,5.5
NC(=O)CSc1oc(-c2ccco2)nc1S(=O)(=O)c1ccc(Br)cc1,5.4,1.1,nt,nt,i,nt
COc1ccc2nc(N(CCN(C)C)C(=O)c3ccc4ccccc4c3)sc2c1,10.2,-10.9,nt,nt,i,nt
Cc1ccc(-c2c(C#N)c(N)n(-c3ccc(C)cc3)c(=O)c2C#N)cc1,-2.6,?,0.4,-2.0,i,nt
CCc1cc(=O)oc2cc(C)cc(OCC(=O)N3CCC(C(=O)O)CC3)c12,0.9,-7.3,nt,nt,i,nt
Cc1nn(C)c2nc(-c3cccs3)cc(C(F)(F)F)c12,-1.1,6.8,-2.9,-3.0,i,nt
CCc1nnc(NC(=O)c2cc(S(=O)(=O)N3CCOCC3)ccc2N2CCCCC2)s1,1.3,26.2,1.1,6.7,i,nt
OC(CNC1CCCC1)COCCOc1ccc(Br)cc1 (stereo not given),2.6,-0.2,1.6,1.7,i,nt
O=C(CC(c1ccccc1)c1cc(Br)ccc1O)N1CCCCC1 (stereo not given),8.4,6.7,0.3,-2.1,i,nt
COC(=O)c1ccccc1N/C=C1\CCc2c(c(C)nn2-c2ccccn2)C1=O,35.9*,3.7,53.5*,63.0*,i,50.6*
Oc1cc(-n2cccn2)c(O)cc1-n1cccn1,7.9,8.9,52.6*,100.0*,i,8.2
O=C(Nc1ccccc1)C1=C(c2ccccc2)S(=O)(=O)CCS1(=O)=O,-1.3,-5.6,52.5*,44.1,i,23.0
COc1ccc(C2C(C#N)=C(N)N(Nc3ccccc3)C3=C2C(=O)CC(C)(C)C3)cc1C (stereo not given),3.3,17.3,61.5*,101.5*,i,-2.8
Cc1ccc(NC(=S)C2=C(O)c3sccc3N(C)S2(=O)=O)cc1,81.0*,-2.0,65.3*,72.9*,i,15.6
CCC(C)(C)c1ccc(OCCCC[n+]2ccc(C)cc2)c(C(C)(C)CC)c1,1.8,-1.0,-1.1,-2.3,i,nt
CN(CCC#N)C(=O)COC(=O)c1c2c(nc3ccccc13)/C(=C/c1ccco1)CC2,-80.5,-16.3,73.6*,nt,i,62.6*
COc1ccc(C(=O)Nc2ccc3c(c2)C(=O)NC3=O)cc1,8.3,-11.8,nt,nt,i,nt
CC(=O)Nc1nn(C)c2nc3ccc(C)cc3cc12,8.2,8.4,nt,nt,i,nt
Cc1cccc(N2CCN(C(=O)C3CCN(S(=O)(=O)c4cccnc4)CC3)CC2)c1C,0.7,-15.3,-1.3,-0.5,i,nt
COCCNC(=O)/C(C#N)=C/c1c(N2CCN(c3ccccc3)CC2)nc2ccccn2c1=O,5.4,-6.7,nt,nt,i,nt
CN(C(=O)c1ccccn1)c1nnc(-c2cccnc2)s1,nt,nt,82.1*,-2.0,nt,-6.3
CCCC(C(=O)NC1CCCC1)N(C(=O)Cn1nnc(-c2ccc(C)o2)n1)c1ccccc1OC (stereo not given),0.1,3.6,53.1*,2.6,i,-15.4
CC(C)C(=O)N(c1ccc2oc(=O)sc2c1)S(=O)(=O)c1cccs1,-0.1,-8.6,57.9*,36.6,i,38.5
CCNC(=S)N(Cc1cc2c(C)ccc(C)c2[nH]c1=O)C1CCCC1,1.8,-0.5,59.6*,28.1,i,23.2
